# Experimental data reported in ChEMBL document CHEMBL6134784, “Furoxan-piplartine hybrids as effective NO donors and ROS inducers in PC3 cancer cells: design, synthesis, and biological evaluation” (RSC Med Chem, 2024).
# Activity calls are given as the source filed them. The calls are words filed in the database; no cut-off is given here.
# Assays:
# [1] = system: PC-3; experiment: Induction of apoptosis in human PC-3 cells assessed as viable cells at 0.05 uM measured after 6 hrs by Alexa Fluor 488-annexin V/propidium iodide staining based flow cytometry (reference value: 89.37%); assay type: functional; details: read-out: Activity
# [2] = system: PC-3; experiment: Induction of morphological changes in human PC-3 cells assessed as reduction in cell density at 0.05 uM measured after 24 hrs in presence of antioxidant N-acetyl-L-cysteine by phase contrast microscopy; assay type: functional, cell-based
# Method in brief: (§1)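 PC3 cells were seeded at 1×10^5 per well in 6-well plates and treated after 24 h, with or without 1 mM N-acetyl-L-cysteine. The same observation field was imaged by phase contrast microscopy at 1, 2, 3, 4 and 24 h. DMSO vehicle served as control.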
# [3] = system: PC-3; experiment: Cell cycle arrest in human PC-3 cells assessed as reduction in cell accumulation at S phase at 0.05 uM measured after 3 hrs by propidium iodide staining based flow cytometry; assay type: functional
# Method in brief: (§2)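 PC3 cells seeded 1×10^5 per well in 6-well plates, exposed 3 h, with or without 1 mM N-acetyl-L-cysteine pretreatment; vehicle 0.1% DMSO. Harvested with trypsin-EDTA, fixed in 75% ethanol in PBS at 4 °C for 30 min, stained 1 h with RNase (1.5 mg mL^-1) and propidium iodide (90 μg mL^-1); DNA content by flow cytometry. Phase fractions compared with control by ANOVA/Tukey.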
# [4] = system: PC-3; experiment: Cell cycle arrest in human PC-3 cells assessed as up regulation of CDKN1A gene expression at 0.05 uM measured after 3 hrs by qPCR analysis; assay type: functional, cell-based
# Method in brief: (§3)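 Seeded 1×10^5 cells per well in 6-well plates; PC3 treated 3 h. Total RNA extracted, qPCR; each target normalized to reference gene (β-actin) by efficiency-corrected ΔΔCt (Pfaffl) against a control calibrator sample, efficiencies from amplification profiles. Mean ± SEM of four independent experiments.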
# [5] = system: PC-3; experiment: Cell cycle arrest in human PC-3 cells assessed as accumulation of cells at sub-G1 phase at 0.05 uM measured after 3 hrs by propidium iodide staining based flow cytometry (reference value: 0.75 +/- 0.21%); assay type: functional; method in brief: as §2
# [6] = system: PC-3; experiment: Cell cycle arrest in human PC-3 cells assessed as down regulation of CCND1 gene expression at 0.05 uM measured after 3 hrs by qPCR analysis; assay type: functional, cell-based; method in brief: as §3
# [7] = system: PC-3; experiment: Induction of morphological changes in human PC-3 cells assessed as cell rounding at 0.05 uM measured after 24 hrs by phase contrast microscopy; assay type: functional, cell-based; method in brief: as §1
# [8] = system: PC-3; experiment: Cell cycle arrest in human PC-3 cells assessed as down regulation of cyclin D1 expression at 0.05 uM measured after 3 hrs by Western blot analysis; assay type: functional, cell-based
# Method in brief: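 Western blot: PC3 seeded 1×10^7 per 100 mm dish, treated 3 h or 6 h, lysed in RIPA with protease/phosphatase inhibitors; 50 μg protein on 12% SDS-PAGE, PVDF transfer, 5% milk block, anti-cyclin D1 (1:1000) overnight at 4 °C, HRP anti-rabbit secondary, β-actin loading control, ECL detection and band densitometry; two independent experiments.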
# [9] = system: PC-3; experiment: Induction of morphological changes in human PC-3 cells assessed as loss of adhesion at 0.05 uM measured after 24 hrs in presence of antioxidant N-acetyl-L-cysteine by phase contrast microscopy; assay type: functional, cell-based; method in brief: as §1
# [10] = system: PC-3; experiment: Induction of apoptosis in human PC-3 cells assessed as necrotic cells at 0.05 uM measured after 6 hrs by Alexa Fluor 488-annexin V/propidium iodide staining based flow cytometry (reference value: 1.28%); assay type: functional
# [11] = system: PC-3; experiment: Cell cycle arrest in human PC-3 cells assessed as increase in cell accumulation at G2/M phase in presence of antioxidant N-acetyl-L-cysteine at 0.05 uM measured after 3 hrs by propidium iodide staining based flow cytometry; assay type: functional; method in brief: as §2
# [12] = system: PC-3; experiment: Cytotoxicity against human PC-3 cells assessed as reduction in cell viability at 0.05 uM measured after 24 hrs by SRB assay; assay type: functional, cell-based
# Method in brief: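 SRB assay: PC3 seeded 1×10^4 per well, after 24 h exposed 24 h at 37 °C, 5% CO2 with or without 1 mM N-acetyl-L-cysteine; vehicle 0.1% DMSO. Fixed with 15% TCA at 4 °C for 1 h, dried, stained 0.4% sulforhodamine B, dye solubilized in 10 mM Tris, absorbance 540 nm; ANOVA/Tukey.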
# [13] = system: PC-3; experiment: Cell cycle arrest in human PC-3 cells assessed as reduction in cell accumulation at S phase in presence of antioxidant N-acetyl-L-cysteine at 0.05 uM measured after 3 hrs by propidium iodide staining based flow cytometry; assay type: functional; method in brief: as §2
# [14] = system: PC-3; experiment: Cell cycle arrest in human PC-3 cells assessed as increase in cell accumulation at G2/M phase at 0.05 uM measured after 3 hrs by propidium iodide staining based flow cytometry; assay type: functional; method in brief: as §2
# [15] = system: PC-3; experiment: Cell cycle arrest in human PC-3 cells assessed as increase in cell accumulation at sub-G1 phase at 0.05 uM measured after 3 hrs in presence of antioxidant N-acetyl-L-cysteine by propidium iodide staining based flow cytometry; assay type: functional; method in brief: as §2
# [16] = system: PC-3; experiment: Induction of morphological changes in human PC-3 cells assessed as cell rounding at 0.24 uM measured after 24 hrs by phase contrast microscopy; assay type: functional, cell-based; method in brief: as §1
# [17] = system: PC-3; experiment: Induction of DNA damage in human PC-3 cells assessed as increase in phosphorylated gamma-H2AX expression at 0.24 uM measured after 6 hrs by DAPI staining based confocal laser scanning microscopy; assay type: functional, cell-based
# Method in brief: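 γ-H2AX immunostaining: PC3 on coverslips (1×10^5 cells), serum-starved 18 h, then treated (methods state 1 h; legend states 6 h); fixed 3.7% formaldehyde, permeabilized 0.25% Triton X-100, blocked 3% albumin, anti-phospho-H2A.X Ser139 (1:500) then Alexa Fluor 488 secondary, DAPI nuclei; confocal, 500 cells per slide, three experiments; UVC 20 min positive control.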
# [18] = system: PC-3; experiment: Cell cycle arrest in human PC-3 cells assessed as increase in cell accumulation at sub-G1 phase at 0.24 uM measured after 3 hrs in presence of antioxidant N-acetyl-L-cysteine by propidium iodide staining based flow cytometry; assay type: functional; method in brief: as §2
# [19] = system: PC-3; experiment: Induction of ROS generation in human PC-3 cells at 0.24 uM measured after 30 mins by CellROX reagent based confocal microscopy; assay type: functional, cell-based
# Method in brief: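 Confocal ROS imaging of PC3: cells loaded with 2.5 μM CellROX green plus 0.5 μM MitoTracker Red for 30 min at 37 °C, washed three times in PBS, imaged immediately; DMSO vehicle and H2O2 controls.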
# [20] = system: PC-3; experiment: Cell cycle arrest in human PC-3 cells assessed as reduction in cell accumulation at G0/G1 phase in presence of antioxidant N-acetyl-L-cysteine at 0.24 uM measured after 3 hrs by propidium iodide staining based flow cytometry; assay type: functional; method in brief: as §2
# [21] = system: PC-3; experiment: Induction of morphological changes in human PC-3 cells assessed as loss of adhesion at 0.24 uM measured after 24 hrs in presence of antioxidant N-acetyl-L-cysteine by phase contrast microscopy; assay type: functional, cell-based; method in brief: as §1
# [22] = system: PC-3; experiment: Induction of apoptosis in human PC-3 cells assessed as late apoptotic cells at 0.24 uM measured after 6 hrs by Alexa Fluor 488-annexin V/propidium iodide staining based flow cytometry (reference value: 3.37%); assay type: functional
# [23] = system: PC-3; experiment: Induction of apoptosis in human PC-3 cells assessed as viable cells at 0.24 uM measured after 6 hrs by Alexa Fluor 488-annexin V/propidium iodide staining based flow cytometry (reference value: 89.37%); assay type: functional; details: read-out: Activity
# [24] = system: PC-3; experiment: Cell cycle arrest in human PC-3 cells assessed as reduction in cell accumulation at G0/G1 phase at 0.24 uM measured after 3 hrs by propidium iodide staining based flow cytometry; assay type: functional; method in brief: as §2
compound,measurement,setting,value
COc1cc(/C=C/C(=O)N2CCC=CC2=O)cc(OC)c1OCCCCCCCCCCCCOc1no[n+]([O-])c1S(=O)(=O)c1ccccc1,viability at 0.05 µM,[1],12.6%
same,Activity,[2],inactive
same,Activity,[3],Active
same,Activity,[4],Active
same,Activity,[5],9.8%
same,Activity,[6],Active
same,Activity,[7],Active
same,Activity,[8],Active
same,Activity,[9],inactive
same,Activity,[10],0.87%
same,Activity,[11],Active
same,Activity,[12],Active
same,Activity,[13],Active
same,Activity,[14],Active
same,Activity,[15],inactive
COc1cc(/C=C/C(=O)N2CCC=CC2=O)cc(OC)c1OCCCOc1no[n+]([O-])c1S(=O)(=O)c1ccccc1,Activity,[16],Active
same,Activity,[17],Active
same,Activity,[18],inactive
same,Activity,[19],Active
same,Activity,[20],Active
same,Activity,[21],inactive
same,Activity,[22],43.61%
same,viability at 0.24 µM,[23],48.6%
same,Activity,[24],Active; Significant Reduction Observed
